Results taken from PubChem BioAssay.
Activity calls are given as the source filed them.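 The calls were made as follows, unless noted: active = viability loss from added drug above about 55%, and viability with drug at most 40%, in both replicates (limit read from the data, passing the limit was not always enough); inconclusive = both conditions met in only one replicate; inactive = neither replicate meets both conditions.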

Assays:
[1] = reducers of endogenous Her2 protein level, primary screen, SKBR3 breast tumor cells, AlphaScreen, ATP viability (AID 461;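 active = Her2 level under about 52% in both replicate screens, with viability over 70% of control, limit read from the data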;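 as to Her2 level: lower value means less Her2 protein in the cells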;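 as to viability: percent of carrier control wells set as 100% viability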); conditions: 18-24 h, measured here: SKBR3 viability, ATP luminescence, at 10 µM
[2] = target: Receptor tyrosine-protein kinase erbB-2 (Homo sapiens) (UniProt P04626); experiment: as above; conditions: 18-24 h, at 10 µM, stronger effect = lower value
Receptor tyrosine-protein kinase erbB-2 (Homo sapiens), sequence (P04626 whole entry, looked up): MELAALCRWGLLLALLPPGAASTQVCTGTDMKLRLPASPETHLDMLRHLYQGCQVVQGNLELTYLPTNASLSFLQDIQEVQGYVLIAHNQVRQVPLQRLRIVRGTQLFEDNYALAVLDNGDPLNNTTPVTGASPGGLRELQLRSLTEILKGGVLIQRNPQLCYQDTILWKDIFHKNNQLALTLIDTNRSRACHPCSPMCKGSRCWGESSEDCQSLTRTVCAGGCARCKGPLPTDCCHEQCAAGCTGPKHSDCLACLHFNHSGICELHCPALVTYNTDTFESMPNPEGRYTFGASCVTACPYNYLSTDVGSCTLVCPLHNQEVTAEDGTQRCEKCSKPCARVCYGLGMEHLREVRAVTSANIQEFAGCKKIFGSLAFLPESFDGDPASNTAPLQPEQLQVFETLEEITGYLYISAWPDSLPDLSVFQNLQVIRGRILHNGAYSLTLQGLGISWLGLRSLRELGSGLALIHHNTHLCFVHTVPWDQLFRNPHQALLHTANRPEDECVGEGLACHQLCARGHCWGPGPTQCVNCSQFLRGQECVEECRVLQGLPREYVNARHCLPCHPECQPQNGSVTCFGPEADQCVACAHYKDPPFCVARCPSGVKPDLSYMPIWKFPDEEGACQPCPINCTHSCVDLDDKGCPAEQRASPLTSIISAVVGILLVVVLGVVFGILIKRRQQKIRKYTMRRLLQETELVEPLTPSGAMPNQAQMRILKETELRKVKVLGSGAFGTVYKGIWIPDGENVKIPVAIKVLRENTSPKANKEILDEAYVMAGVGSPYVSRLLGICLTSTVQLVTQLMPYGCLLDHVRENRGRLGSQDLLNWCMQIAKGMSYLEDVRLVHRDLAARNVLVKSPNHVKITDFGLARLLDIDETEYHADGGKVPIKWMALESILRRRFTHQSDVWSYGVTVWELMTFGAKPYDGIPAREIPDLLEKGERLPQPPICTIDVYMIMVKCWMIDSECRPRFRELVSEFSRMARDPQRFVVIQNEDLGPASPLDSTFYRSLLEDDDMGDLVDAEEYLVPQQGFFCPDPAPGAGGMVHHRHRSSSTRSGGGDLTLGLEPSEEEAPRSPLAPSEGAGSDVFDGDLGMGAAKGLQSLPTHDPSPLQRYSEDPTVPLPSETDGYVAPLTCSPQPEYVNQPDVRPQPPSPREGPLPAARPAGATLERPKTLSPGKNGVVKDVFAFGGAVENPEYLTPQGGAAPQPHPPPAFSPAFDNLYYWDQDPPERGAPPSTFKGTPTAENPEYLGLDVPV

[3] = SK-BR-3 cell growth inhibitors, pilot screen, 24 h, human (AID 572;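 active = viability at or below 10% of carrier control in both of two separate runs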;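 also: compound exposure lasted between 18 and 24 h rather than exactly 24 h; 100% = carrier-treated control wells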); conditions: SK-BR-3 viability, CellTiter-Glo luminescence, at 10 µM, stronger effect = lower value
[4] = HUVEC growth inhibition – cell-based, human, primary screen (AID 575;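 active = viability at or below 30% in both replicate assays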;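 also: 100% = median of untreated cell wells with 0.1% DMSO on each plate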); conditions: HUVEC proliferation, CellTiter-Glo luminescence, 72 h; at 10 µM; stronger effect = lower value
Method in brief: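 System: primary human umbilical vein endothelial cells; Quantity: 1250 endothelial cells in each well; Buffer or medium: supplemented EBM, 2% fetal bovine serum; Doses: one dose, 10 µM final, 0.1% DMSO; Incubation: 72 h compound incubation; Technique: ATP-based CellTiter-Glo luminescent read; Evaluation: percent of median DMSO-control luminescence; Controls: vehicle and MePR control wells.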

[5] = growth inhibitors of H69AR lung tumor, primary screen, human, duplicate replicates (AID 580;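 active = viability at or under a set limit in both replicates, limit being median viability minus 3 SD, cut at about 48% in these data, passing the limit was not always enough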;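 also: 100% = mean luminescence of untreated wells and 0% = no signal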); conditions: H69AR lung tumor cells viability, ATP luminescence, 72 h; at 10 µM; stronger effect = lower value
[6] = reversal of MRP1-mediated doxorubicin resistance, pilot screen, H69AR cells, doxorubicin co-treatment (AID 601); conditions: CellTiter-Glo, 72 h, at 10 µM; for differential viability (reversal): stronger effect = higher value
[7] = 384-well plate pilot, post-Golgi transport modulator project, inhibition of yeast transport mutant growth (AID 636; in the data active = inhibition above about 31%); conditions: absorbance 615 nm, about 18 h, stronger effect = higher value
[8] = growth suppression of yeast trafficking mutant, preliminary HTS, modulators of trafficking downstream of Golgi apparatus project, 1536-format plate, OD 615 nm (AID 637; in the data active = inhibition above about 30%); conditions: yeast transport mutant growth, absorbance 615 nm, 18 h; stronger effect = higher value
[9] = H69AR cells + 2 uM doxorubicin, measured here: viability with 2 uM doxorubicin, stronger effect = lower value
[10] = H69AR cells, compound alone cytotoxicity

SMILES | viability [1] [%] | Her2 level [2] | viability [3] | viability [4] | viability [5] | differential viability (reversal) ([6]; H69AR cells + 2 uM doxorubicin) | viability [6, 9] [%] | viability [6, 10] [%] | inhibition [7] | inhibition [8]
CCOc1ccc(S(=O)(=O)Nc2ccccc2C(=O)Nc2ccccc2N2CCOCC2)cc1 | 104 | 97.5% (inactive) | 104% (inactive) | 74.5% (inactive) | 93.4% (inactive) | 2.71% (inactive) | 90.7 | 93.4 | -6.67% (inactive) | 3.06% (inactive)
O=C(Nc1ccc(-c2noc(-c3cccs3)n2)cc1)c1cccnc1 | 74.5 | 93% (inactive) | 74.5% (inactive) | 54% (inactive) | 32.9% (active) | -46.6% (inactive) | 79.5 | 32.9 | -0.81% (inactive) | -8.69% (inactive)
O=C(NCCCN1CCCC1=O)c1cncc(Br)c1 | 97 | 83.5% (inactive) | 97% (inactive) | 98.5% (inactive) | 103% (inactive) | 10.1% (inactive) | 93 | 103 | -6.67% (inactive) | 6.56% (inactive)
CC(NC(=O)CSc1n[nH]c(=O)n1C1CC1)C12CC3CC(CC(C3)C1)C2 (stereo not given) | 91.5 | 106% (inactive) | 91.5% (inactive) | 91.6% (inactive) | 99.8% (inactive) | 6.17% (inactive) | 93.6 | 99.8 | -4% (inactive) | -5.41% (inactive)
CCOc1cc(-c2nc3ccccn3c2NCC2CCCO2)ccc1O (stereo not given) | 69.5 | 111% (inactive) | 69.5% (inactive) | 88.7% (inactive) | 40.7% (active) | 5.11% (inactive) | 35.6 | 40.7 | 4.27% (inactive) | 24% (inactive)
Cc1c(C#N)sc2nc(-c3ccccc3)nc(N3CCCC3)c12 | 85.5 | 83% (inactive) | 85.5% (inactive) | 82.1% (inactive) | 77% (inactive) | -11.2% (inactive) | 88.1 | 77 | -3.59% (inactive) | -8% (inactive)
CS(=O)(=O)Nc1ccc(S(=O)(=O)Nc2nccs2)cc1 | 97 | 90% (inactive) | 97% (inactive) | 116% (inactive) | 95.9% (inactive) | 3.66% (inactive) | 92.2 | 95.9 | -2.93% (inactive) | 1.31% (inactive)
COCCN(C(=O)c1csnn1)C(C(=O)NC1CCCCC1)c1cccs1 (stereo not given) | 100 | 89% (inactive) | 100% (inactive) | 94.7% (inactive) | 98.9% (inactive) | 11% (inactive) | 87.9 | 98.9 | -7.6% (inactive) | 2.86% (inactive)
COc1ccc(CC(NC(C)=O)C(=O)N2CCN(C(=O)N(C(C)C)C(C)C)CC2)cc1 (stereo not given) | 90.5 | 110% (inactive) | 90.5% (inactive) | 94.5% (inactive) | 94.2% (inactive) | 5.88% (inactive) | 88.3 | 94.2 | -5.13% (inactive) | -12.8% (inactive)
Cc1nc2nc(SCC(=O)NCc3ccco3)nn2c(C)c1Cc1ccccc1 | 83 | 108% (inactive) | 83% (inactive) | 97.3% (inactive) | 75.2% (inactive) | -2% (inactive) | 77.2 | 75.2 | -5.27% (inactive) | -3% (inactive)
Cc1cc(NC(=O)COc2cccc(Oc3ccccc3)c2)no1 | 75.5 | 90% (inactive) | 75.5% (inactive) | 50.9% (inactive) | 22.4% (active) | -38.2% (inactive) | 60.6 | 22.4 | -0.38% (inactive) | 3.33% (inactive)
Cc1ccccc1OCCN1C(=O)NC2(CCc3ccccc32)C1=O (stereo not given) | 94.5 | 83.5% (inactive) | 94.5% (inactive) | 92.9% (inactive) | 82.7% (inactive) | 0.01% (inactive) | 82.7 | 82.7 | -6.62% (inactive) | 0% (inactive)
CCOc1ccccc1NC(=O)C1CCCN1C(=O)OCc1ccccc1 (stereo not given) | 84.5 | 93.5% (inactive) | 84.5% (inactive) | 111% (inactive) | 87.6% (inactive) | 2.29% (inactive) | 85.3 | 87.6 | -1.71% (inactive) | -10% (inactive)
OC(CN1CCN(c2ccccn2)CC1)Cn1c2ccccc2c2ccccc21 (stereo not given) | 100 | 114% (inactive) | 100% (inactive) | 67.2% (inactive) | 82.1% (inactive) | -10.4% (inactive) | 92.4 | 82.1 | -0.65% (inactive) | 6.5% (inactive)
Nc1ccc(-n2c(N)c(C(=O)NCc3ccc4c(c3)OCO4)c3nc4ccccc4nc32)cc1 | 72.5 | 66.5% (inactive) | 72.5% (inactive) | 64.6% (inactive) | 55.5% (inactive) | -17.4% (inactive) | 72.9 | 55.5 | -1.73% (inactive) | 6.61% (inactive)
CN1C2C=C3C(C#N)=C(N)C(C#N)(C#N)[C@@H](c4ccc(Cl)cc4)[C@@H]3C1CC2 (stereo not given in full) | 95 | 87% (inactive) | 95% (inactive) | 91.3% (inactive) | 68.9% (inactive) | -26.1% (inactive) | 94.9 | 68.9 | -5.73% (inactive) | -0.32% (inactive)
COc1cccc(NC(=O)CSc2nnc(-c3cc(-c4ccccn4)nc4ccccc34)o2)c1 | 94.5 | 85% (inactive) | 94.5% (inactive) | 81% (inactive) | 76.4% (inactive) | -3.28% (inactive) | 79.7 | 76.4 | -1.22% (inactive) | -4.6% (inactive)
COc1cccc(OC)c1OCCN1CCN(C(=O)c2ccco2)CC1 | 86.5 | 88.5% (inactive) | 86.5% (inactive) | 107% (inactive) | 95.8% (inactive) | 10.7% (inactive) | 85 | 95.8 | -6.85% (inactive) | -4.92% (inactive)
Cc1ccc(N2CC(C(=O)N3CCN(C(=O)c4ccco4)CC3)CC2=O)cc1 (stereo not given) | 96.5 | 91% (inactive) | 96.5% (inactive) | 104% (inactive) | 96.1% (inactive) | -1.97% (inactive) | 98.1 | 96.1 | 0.39% (inactive) | -1.29% (inactive)
Cc1ccc(S(=O)(=O)N2CCN(C(=O)CN3C(=O)NC4(CCOc5ccccc54)C3=O)CC2)cc1 (stereo not given) | 98.5 | 108% (inactive) | 98.5% (inactive) | 102% (inactive) | 101% (inactive) | 1.57% (inactive) | 99.8 | 101 | 4.08% (inactive) | -1.09% (inactive)
Cc1cccc(N2CCN(C(=O)CCn3c(=S)[nH]c4cc5c(cc4c3=O)OCO5)CC2C)c1 (stereo not given) | 86 | 85.5% (inactive) | 86% (inactive) | 38.2% (inactive) | 50.8% (inactive) | -5.97% (inactive) | 56.8 | 50.8 | -1.3% (inactive) | 1.27% (inactive)
O=C1CC(c2ccco2)=Nc2ccccc2N1 | 95 | 118% (inactive) | 95% (inactive) | 94.9% (inactive) | 109% (inactive) | 16.7% (inactive) | 92.5 | 109 | -0.13% (inactive) | -3.06% (inactive)
O=c1c2c3c(sc2nc2sc(C4CC4)nn12)CCCC3 | 110 | 92.5% (inactive) | 110% (inactive) | 82.7% (inactive) | 79.7% (inactive) | -7.56% (inactive) | 87.2 | 79.7 | -0.39% (inactive) | 20.7% (inactive)
O=C(CCSc1nccn1Cc1ccccc1)N1CCOCC1 | 107 | 111% (inactive) | 107% (inactive) | 103% (inactive) | 97% (inactive) | 11.1% (inactive) | 86 | 97 | -6.13% (inactive) | -0.65% (inactive)
COc1ccc(-n2c(Cc3cccn3C)nnc2SCC(=O)Nc2cccc(C)c2C)cc1 | 88.5 | 97% (inactive) | 88.5% (inactive) | 91.4% (inactive) | 93.8% (inactive) | -2.92% (inactive) | 96.7 | 93.8 | -0.64% (inactive) | -6.67% (inactive)
CCc1nnc(NC(=O)c2ccc(COc3ccccc3)o2)s1 | 97 | 104% (inactive) | 97% (inactive) | 77.9% (inactive) | 111% (inactive) | 2.33% (inactive) | 109 | 111 | -3.97% (inactive) | -4.6% (inactive)
COC(=O)c1ccc(C)c(NS(=O)(=O)c2ccc3c(c2)OCCO3)c1 | 87.5 | 74% (inactive) | 87.5% (inactive) | 49.2% (inactive) | 35% (active) | -37% (inactive) | 72 | 35 | 1.54% (inactive) | -3.67% (inactive)
c1ccc(CN2C3=NCCCN3c3ccccc32)cc1 | 79 | 84% (inactive) | 79% (inactive) | 82.9% (inactive) | 91.2% (inactive) | 8.3% (inactive) | 83 | 91.2 | -1.43% (inactive) | -3.65% (inactive)
CCOC(=O)CSc1nc2cccnc2n1-c1ccc(F)cc1 | 108 | 117% (inactive) | 108% (inactive) | 103% (inactive) | 102% (inactive) | 9.83% (inactive) | 92.4 | 102 | -4.8% (inactive) | -8.1% (inactive)
